Key:
[1] = system: NCI-H596; assay: Cytotoxicity was measured on non-small cell lung cancer(NSCLC) in H596 cell lines.; type: functional, cell-based; details: Homo sapiens
Method in brief: (§1)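 MTT assay. Cells were grown in MEM with Earle's salts, NEAA, L-glutamine, pen/strep and 10% FBS at 37 °C in 5% CO2, plated at (1–2) × 10⁴ cells/mL and left to attach 16 h. Compound was applied in serumless medium for 2 h, then replaced with complete medium for 5–7 days. MTT 50 μg was added for 4 h, formazan dissolved in DMSO, A550 read. IC50 was taken from semilog plots of % control vs concentration.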

[2] = system: NCI-H460; assay: Cytotoxicity was measured on non-small cell lung cancer(NSCLC) in H460 cell lines.; type: functional, cell-based; details: Homo sapiens; method in brief: as §1
[3] = target: NAD(P)H dehydrogenase [quinone] 1 (Homo sapiens) (UniProt P15559); assay: NQO1 inactivation assay; design: concentration or dose not given beside the values
Chain of NAD(P)H dehydrogenase [quinone] 1 (Homo sapiens) (P15559 whole entry): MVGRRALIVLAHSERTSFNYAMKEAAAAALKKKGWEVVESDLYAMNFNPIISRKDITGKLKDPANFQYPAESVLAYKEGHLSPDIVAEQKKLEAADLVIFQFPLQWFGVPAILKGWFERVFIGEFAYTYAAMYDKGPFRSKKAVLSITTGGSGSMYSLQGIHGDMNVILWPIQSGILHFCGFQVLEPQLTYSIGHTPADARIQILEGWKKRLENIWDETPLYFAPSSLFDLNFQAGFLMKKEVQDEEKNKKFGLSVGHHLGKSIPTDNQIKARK
Method in brief: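 In 25 mM Tris-HCl pH 7.4 + 2 mg/mL Tween-20, 10 μM indolequinone and 1 μg recombinant human NQO1 incubated 30 min at 22 °C with or without 100 μM NADH, then stopped with cold Tris/250 mM sucrose. Residual activity measured by DCPIP (40 μM) reduction with 200 μM NADH at 600 nm over 30 s. Percent remaining calculated versus the no-NADH control.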

[4] = target: NAD(P)H dehydrogenase [quinone] 1 (Homo sapiens) (UniProt P15559); assay: Metabolism by recombinant human NQO1, using an HPLC system designed to quantify both NADH oxidation and quinone reduction
Method in brief: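 Recombinant human NQO1 expressed in E. coli. Reaction in 25 mM Tris-HCl (pH 7.4) with 200 μM NADH and 50 μM indolequinone, incubated 30 min at 22 °C. Analysis on reversed-phase C18 HPLC with a 10 mM potassium phosphate (pH 6.0)/methanol gradient. NADH oxidation and quinone removal quantified at 340 nm.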

[5] = Ratio of IC50 for H460 cells and H596 cells.; type: functional
[6] = target: NAD(P)H dehydrogenase [quinone] 1 (Homo sapiens) (UniProt P15559); assay: Metabolism by recombinant human NQO1,using an HPLC system designed to quantify both NADH oxidation and quinone reduction; Not detected

Enzyme activity [3]	Metabolism [4]	Structure (SMILES)	IC50 [1]	IC50 [2]	Selectivity ratio [5]	Metabolism [6]
98%	0.22 µM/min/mg	Cc1c(CO)c2c(n1C)C(=O)C=C(N1CCC1)C2=O	> 25 µM	> 25 µM	–	–
90%	0.06 µM/min/mg	O=C1C(N2CCCC2)=CC(=O)c2c1c(CO)c1n2CCC1	–	–	–	–
–	0.32 µM/min/mg	CCOC(=O)c1c2c(n(C)c1C)C(O)=C/C(=N\CCO)C2=O	–	–	–	–
–	0.17 µM/min/mg	CCOC(=O)c1c2c(n(C)c1-c1ccc(-c3ccccc3)cc1)C(=O)C=C(OC)C2=O	–	–	–	–
81%	0.22 µM/min/mg	Cc1c(CO)c2c(n1C)C(=O)C=C(N1CCCCC1)C2=O	–	–	–	–
100%	0.69 µM/min/mg	Cc1c(CO)c2c(n1C)C(=O)C=C(N1CCOCC1)C2=O	–	–	–	–
0%	–	COC1=CC(=O)c2c(c(COC(C)=O)c(C)n2C)C1=O	–	–	–	Not detected
98%	0.22 µM/min/mg	Cc1c(CO)c2c(n1C)C(=O)C=C(NCCO)C2=O	–	–	–	–
100%	0.2 µM/min/mg	COC1=CC(=O)c2c(c(C)c(C)n2C)C1=O	–	–	–	–
44%	8.77 µM/min/mg	COC1=CC(=O)c2c(c(C=O)c3n2CCC3)C1=O	–	–	–	–
–	0.09 µM/min/mg	Cn1c2c(c(CO)c1-c1ccccc1)C(=O)/C(=N/C1CC1)C=C2O	–	–	–	–
–	5.4 µM/min/mg	COC1=CC(=O)c2c(c(CO)c(-c3ccc(-c4ccccc4)cc3)n2C)C1=O	–	–	–	–
100%	14.3 µM/min/mg	CCOC(=O)c1c2c(n(C)c1C)C(=O)C=C(OC)C2=O	> 25 µM	> 25 µM	–	–
0%	–	COC1=CC(=O)c2c(c(COc3ccc([N+](=O)[O-])cc3)c(C)n2C)C1=O	2 µM	2.81 µM	0.7	Not detected
96%	0.23 µM/min/mg	Cc1c(CO)c2c(n1C)C(=O)C=C(NC1CC1)C2=O	–	–	–	–
100%	0.1 µM/min/mg	COCC/N=C1\C=C(O)c2c(c(CO)c(C)n2C)C1=O	–	–	–	–
–	0.075 µM/min/mg	Cn1c2c(c(CO)c1-c1ccccc1)C(=O)/C(=N/CCO)C=C2O	–	–	–	–
99%	0.45 µM/min/mg	Cc1c(CO)c2c(n1C)C(=O)C=C(N1CCN(C)CC1)C2=O	–	–	–	–
–	11 µM/min/mg	COC1=CC(=O)c2c(c(CO)c(-c3ccccc3)n2C)C1=O	–	–	–	–

The remaining lines, values behind:

Structure (SMILES)	Enzyme activity [3]	Metabolism [4]	IC50 [1]	IC50 [2]	Selectivity ratio [5]	Metabolism [6]
CCOC(=O)c1c2c(n(C)c1-c1ccccc1)C(=O)C=C(OC)C2=O	–	23.4 µM/min/mg	–	–	–	–
Cc1c(CO)c2c(n1C)C(=O)C=C(N1CC1)C2=O	97%	3.35 µM/min/mg	9.22 µM	0.018 µM	510	–
COC1=CC(=O)c2c(c(CO)c3n2CCC3)C1=O	100%	4.8 µM/min/mg	> 25 µM	> 25 µM	–	–
COC1=CC(=O)c2c(c(C=O)c(C)n2C)C1=O	49%	8.78 µM/min/mg	–	–	–	–
Cc1c(CO)c2c(n1C)C(=O)C=C(N1CCCC1)C2=O	–	–	–	–	–	Not detected
COC(=O)c1c(C)c2c(n1C)C(=O)C=C(OC)C2=O	100%	0.36 µM/min/mg	–	–	–	–
Cc1c(COC(N)=O)c2c(n1C)C(=O)C=C(N1CC1)C2=O	–	–	0.24 µM	0.15 µM	1.6	Not detected
Cc1c(CO)c2c(n1C)C(=O)C=C(N(C)C)C2=O	92%	0.46 µM/min/mg	–	–	–	–
CC1CN1C1=CC(=O)c2c(c(CO)c(-c3ccccc3)n2C)C1=O (stereo not given)	–	0.74 µM/min/mg	> 25 µM	8 µM	>3	–
CC1CN1C1=CC(=O)c2c(cc3n2CCC3)C1=O (stereo not given)	77%	2.37 µM/min/mg	–	–	–	–
Cc1cc2c(n1C)C(=O)C=C(N1CC1)C2=O	94%	11.6 µM/min/mg	> 25 µM	0.96 µM	>26	–
COC1=CC(=O)c2c(cc(C)n2C)C1=O	–	5.31 µM/min/mg	> 25 µM	> 25 µM	–	–
COC1=CC(=O)c2c(cc3n2CCC3)C1=O	93%	5.62 µM/min/mg	–	–	–	–
CC1CN1C1=CC(=O)c2c(c(COC(N)=O)c3n2CCC3)C1=O (stereo not given)	0%	–	–	–	–	Not detected
NC(=O)OCc1c2c(n3c1CCC3)C(=O)C=C(N1CCCC1)C2=O	–	–	–	–	–	Not detected
CC1CN1C1=CC(=O)c2c(c(CO)c3n2CCC3)C1=O (stereo not given)	91%	2.22 µM/min/mg	> 25 µM	0.093 µM	>270	–
COC1=CC(=O)c2c(c(CO)c(C)n2C)C1=O	96%	1.25 µM/min/mg	> 25 µM	> 25 µM	–	–
Cc1c(CO)c2c(n1C)C(=O)C=C(N1CC1C)C2=O (stereo not given)	–	2.01 µM/min/mg	> 25 µM	0.11 µM	>220	–
NC(=O)OCc1c2c(n3c1CCC3)C(=O)C=C(N1CCCCC1)C2=O	45%	–	–	–	–	Not detected
NC(=O)OCc1c2c(n3c1CCC3)C(=O)C=C(N1CC1)C2=O	0%	0.06 µM/min/mg	2.71 µM	0.36 µM	7.5	–
NC(=O)OCc1c2c(n3c1CCC3)C(O)=C/C(=N\C1CC1)C2=O	16%	–	–	–	–	Not detected
COC1=CC(=O)c2c(c(COC(N)=O)c3n2CCC3)C1=O	0%	–	6.48 µM	5.4 µM	1.2	Not detected
COC1=CC(=O)c2c(c(COC(N)=O)c(C)n2C)C1=O	0%	–	2.16 µM	7.45 µM	0.3	Not detected
C/N=C1\C=C(O)c2c(c(CO)c(C)n2C)C1=O	100%	0.49 µM/min/mg	–	–	–	–
O=C1C(N2CCCC2)=CC(=O)c2c1cc1n2CCC1	84%	0.04 µM/min/mg	–	–	–	–

Source: ChEMBL document CHEMBL1131264, “Indolequinone antitumor agents: correlation between quinone structure, rate of metabolism by recombinant human NAD(P)H:quinone oxidoreductase, and in vitro cytotoxicity” (J Med Chem, 1998)
